In ChEMBL document CHEMBL4152290, “1H-Benzo[d]imidazoles and 3,4-dihydroquinazolin-4-ones: Design, synthesis and antitubercular activity” (Eur J Med Chem, 2018):
In brackets after ≈: the same amount, converted by molar mass.

Legend:
[1] = tested on: Mycobacterium tuberculosis; test: Antitubercular activity against Mycobacterium tuberculosis H37Rv ATCC 27294 after 7 days by resazurin dye based assay; assay type: functional; details: H37Rv ATCC 27294, 168 h
Method in brief: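 Resazurin microtiter MIC in 7H9 with 10% ADC. Two-fold dilutions from 1 mg/mL DMSO stocks span 25.0–0.05, 10.0–0.02 or 0.02–0.0004 µg/mL, with 2.5% DMSO final. Inoculum is bead-declumped culture grown in 7H9/10% OADC/0.05% Tween 80, diluted to OD600 0.006. Plates run 7 days at 37 °C, then 0.01% resazurin for 48 h. MIC is the lowest concentration preventing the blue-to-pink change. Three independent tests.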

Danio rerio [2] = organism: Danio rerio; test: Cardiotoxicity in Zebrafish AB embryos assessed as heart beat rate at 20 uM measured at 5 days post fertilization by stereomicroscopic method (reference value: 148.1 to 158.2 bpm); assay type: organism-based; details: in vivo, 120 h
[3] = Stability of the compound in PBS containing 10% DMSO at 25 degC measured after 12 hrs by HPLC analysis; assay type: physicochemical; details: buffer
[4] = Stability of the compound in PBS containing 10% DMSO at 25 degC measured after 3 hrs by HPLC analysis; assay type: physicochemical; details: buffer
[5] = Selectivity index, ratio of cytotoxic concentration for human HepG2 cells by neutral red uptake assay to MIC for Mycobacterium tuberculosis H37Rv ATCC 27294; assay type: toxicity; details: read-out: Selectivity Index
[6] = Selectivity index, ratio of cytotoxic concentration for African green monkey Vero cells by MTT assay to MIC for Mycobacterium tuberculosis H37Rv ATCC 27294; assay type: toxicity; details: read-out: Selectivity Index
[7] = Stability of the compound in PBS containing 10% DMSO at 25 degC measured after 48 hrs by HPLC analysis; assay type: physicochemical; details: buffer
[8] = Selectivity index, ratio of cytotoxic concentration for human HaCaT cells by MTT assay to MIC for Mycobacterium tuberculosis H37Rv ATCC 27294; assay type: toxicity; details: read-out: Selectivity Index
[9] = Stability of the compound in PBS containing 10% DMSO at 37 degC measured after 48 hrs by HPLC analysis; assay type: physicochemical; details: read-out: Stability
[10] = Stability of the compound in PBS containing 10% DMSO at 25 degC measured after 6 hrs by HPLC analysis; assay type: physicochemical; details: buffer
Danio rerio [11] = organism: Danio rerio; test: Toxicity in Zebrafish AB embryos assessed as morphological alteration by measuring effect on body length of larvae at 3 to 20 uM measured at 2 to 5 days post fertilization by stereomicroscopic method; assay type: organism-based; details: in vivo
Method in brief: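 AB embryos are treated from 2 hpf to 5 dpf at 3.0, 15.0 and 20.0 µM in fish water with 1% DMSO, at 28 °C. Controls are fish water and 1% DMSO. Larvae are photographed under a stereomicroscope (3×) at 2 and 5 dpf, n = 30. Body length (µm), ocular distance (µm) and eye surface area (µm²) are measured from the images.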

[12] = Cytotoxicity against human HaCaT cells assessed as cell viability at 10 ug/ml after 72 hrs by MTT assay (reference value: 100%); assay type: cell-based; details: read-out: Activity
Method in brief: (§1)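 Cells were grown in DMEM with 10% heat-inactivated FBS and penicillin-streptomycin, seeded at 2×10^3/well (HepG2, HaCat) or 1×10^3/well (Vero), then left 24 h. Compound was applied at 10 µg/mL final (2% DMSO) for 72 h at 37 °C, 5% CO2. MTT 1 mg/mL was added for 3 h, formazan dissolved in DMSO, and A595 read. Viability is expressed relative to 2% DMSO wells; mean ± SEM, triplicates, three independent experiments.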

[13] = Stability of the compound in PBS containing 10% DMSO at 37 degC measured immediately by HPLC analysis; assay type: physicochemical; details: read-out: Stability
[14] = Stability of the compound in PBS containing 10% DMSO at 37 degC measured after 9 hrs by HPLC analysis; assay type: physicochemical; details: for remaining at 9 h: PBS containing 10% DMSO, read-out: Stability
Danio rerio [15] = organism: Danio rerio; test: Toxicity in Zebrafish AB embryos assessed as effect on larval survival rate at 3 to 20 uM; assay type: organism-based; details: in vivo
Method in brief: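 Wild-type AB zebrafish embryos are exposed from 2 hpf to 5 dpf at 3.0, 15.0 and 20.0 µM in fish water with 1% DMSO, at 28 °C on a 14/10 h light-dark cycle. Controls are fish water alone and 1% DMSO. Survival and hatching are checked daily under a stereomicroscope.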

[16] = Cytotoxicity against human HaCaT cells assessed as cell viability at 10 ug/ml after 72 hrs by neutral red uptake assay (reference value: 100%); assay type: cell-based; details: read-out: Activity
Method in brief: (§2)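 Seeding was 2×10^3/well for HepG2 and HaCat and 1×10^3/well for Vero. After 24 h, cells received 10 µg/mL final (2% DMSO) for 72 h at 37 °C, 5% CO2. They were washed with PBS, given neutral red 25 µg/mL in serum-free medium for 3 h, washed, and extracted 30 min with acetic acid/EtOH/water 1:50:49. A540 was read. Viability is relative to 2% DMSO controls; mean ± SEM, three experiments in triplicate.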

[17] = Selectivity index, ratio of cytotoxic concentration for human HaCaT cells by neutral red uptake assay to MIC for Mycobacterium tuberculosis H37Rv ATCC 27294; assay type: toxicity; details: read-out: Selectivity Index
[18] = Stability of the compound in PBS containing 10% DMSO at 37 degC measured after 3 hrs by HPLC analysis; assay type: physicochemical; details: read-out: Stability
Danio rerio [19] = organism: Danio rerio; test: Induction of neurological impairment in Zebrafish AB embryos assessed as alteration in locomotor activity by measuring swimming activity at 3 to 20 uM measured at 5 days post fertilization; assay type: organism-based; details: in vivo, 120 h
Method in brief: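 Larvae were exposed from 2 hpf in fish water with 1% DMSO. At 5 dpf each larva was placed singly in a well of water or treatment solution. After 1 min acclimation, it was video-tracked for 5 min at 15 positions/s, and distance travelled was scored.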

[20] = Stability of the compound in PBS containing 10% DMSO at 37 degC measured after 24 hrs by HPLC analysis; assay type: physicochemical; details: for remaining at 24 h: PBS containing 10% DMSO, read-out: Stability
[21] = Cytotoxicity against African green monkey Vero assessed as cell viability at 10 ug/ml after 72 hrs by neutral red uptake assay (reference value: 100%); assay type: cell-based; details: chlorocebus sabaeus, Vero cells; read-out: Activity; method in brief: as §2
[22] = Cytotoxicity against human HepG2 cells assessed as cell viability at 10 ug/ml after 72 hrs by MTT assay (reference value: 100%); assay type: cell-based; details: read-out: Activity; method in brief: as §1
[23] = Cytotoxicity against human HepG2 cells assessed as cell viability at 10 ug/ml after 72 hrs by neutral red uptake assay (reference value: 100%); assay type: cell-based; details: read-out: Activity; method in brief: as §2
[24] = Selectivity index, ratio of cytotoxic concentration for African green monkey Vero cells by neutral red uptake assay to MIC for Mycobacterium tuberculosis H37Rv ATCC 27294; assay type: toxicity; details: read-out: Selectivity Index
Danio rerio [25] = organism: Danio rerio; test: Cardiotoxicity in Zebrafish AB embryos assessed as heart beat rate at 15 uM measured at 2 days post fertilization by stereomicroscopic method (reference value: 128.7 to 146.3 bpm); assay type: organism-based; details: in vivo, 48 h
Danio rerio [26] = organism: Danio rerio; test: Cardiotoxicity in Zebrafish AB embryos assessed as heart beat rate at 20 uM measured at 2 days post fertilization by stereomicroscopic method (reference value: 128.7 to 146.3 bpm); assay type: organism-based; details: in vivo, 48 h
[27] = Selectivity index, ratio of cytotoxic concentration for human HepG2 cells by MTT assay to MIC for Mycobacterium tuberculosis H37Rv ATCC 27294; assay type: toxicity; details: read-out: Selectivity Index

| SMILES | MIC [1] [µM] | Activity (Danio rerio [2]) [bpm] | Stability [3] [%] | Stability [4] [%] | selectivity ratio [5] | selectivity ratio [6] | Stability [7] [%] | selectivity ratio [8] | remaining at 48 h [9] [%] | Stability [10] [%] | viability at 72 h, 10 ug/ml [12] [%] | remaining at 0 h [13] [%] | Activity (Danio rerio [15]) | viability at 72 h, 10 ug/ml [16] [%] | selectivity ratio [17] | remaining at 3 h [18] [%] | Activity (Danio rerio [19]) | viability at 72 h, 10 ug/ml [21] [%] | viability at 72 h, 10 ug/ml [22] [%] | viability at 72 h, 10 ug/ml [23] [%] | other results |
| --- | --- | --- | --- | --- | --- | --- | --- | --- | --- | --- | --- | --- | --- | --- | --- | --- | --- | --- | --- | --- | --- |
| O=C(CSc1nc2ccccc2c(=O)[nH]1)NC1CCCCC1 | 0.97 (≈ 0.308 µg/mL) | 158.4 | 101 | 108 | ≤ 32 | ≤ 32 | 126 | ≤ 32 | 111 | 100 | 100 | 100 | Non-Toxic | 97 | ≤ 32 | 109 | Non-Toxic | 92 | 86 | 95 | Activity (Danio rerio [11]): Non-Toxic; Stability ([14]; buffer, 9 h): 123%; Stability ([20]; buffer, 24 h): 127%; selectivity ratio [24]: ≤ 32; Activity (Danio rerio [25]): 155 bpm; Activity (Danio rerio [26]): 155.7 bpm; selectivity ratio [27]: ≤ 32 |
| CC1CCCC(NC(=O)CSc2nc3ccccc3c(=O)[nH]2)C1 (stereo unspecified) | 0.24 (≈ 0.0795 µg/mL) | 160.9 | 102 | 101 | ≤ 32 | ≤ 32 | 95 | ≤ 32 | 98 | 102 | 94 | 100 | Non-Toxic | 88 | ≤ 32 | 96 | Non-Toxic | 95 | 89 | 95 | Activity (Danio rerio [11]): Non-Toxic; remaining at 9 h [14]: 97%; remaining at 24 h [20]: 97%; selectivity ratio [24]: ≤ 32; Activity (Danio rerio [25]): 151.7 bpm; Activity (Danio rerio [26]): 152.2 bpm; selectivity ratio [27]: ≤ 32 |
| C[C@H]1CC[C@H](NC(=O)CSc2nc3ccccc3c(=O)[nH]2)CC1 | 0.24 (≈ 0.0795 µg/mL) | 153.8 | 47 | 76 | ≤ 32 | ≤ 32 | 20 | ≤ 32 | 50 | 67 | 97 | 100 | Non-Toxic | 97 | ≤ 32 | 83 | Non-Toxic | 93 | 83 | 97 | remaining at 9 h [14]: 77%; remaining at 24 h [20]: 51%; selectivity ratio [24]: ≤ 32; Activity (Danio rerio [25]): 134 bpm; Activity (Danio rerio [26]): 150.2 bpm; selectivity ratio [27]: ≤ 32 |
| CC1CCCCC1NC(=O)CSc1nc2ccccc2c(=O)[nH]1 (stereo unspecified) | 0.94 (≈ 0.312 µg/mL) | 160.6 | 137 | 128 | ≤ 32 | ≤ 32 | 142 | ≤ 32 | 80 | 122 | 100 | 100 | Non-Toxic | 99 | ≤ 32 | 92 | Non-Toxic | 95 | 94 | 101 | Activity (Danio rerio [11]): Non-Toxic; remaining at 9 h [14]: 71%; remaining at 24 h [20]: 81%; selectivity ratio [24]: ≤ 32; Activity (Danio rerio [25]): 151.7 bpm; Activity (Danio rerio [26]): 153.9 bpm; selectivity ratio [27]: ≤ 32 |
| CC1CCC(NC(=O)CSc2nc3ccccc3c(=O)[nH]2)CC1 (stereo unspecified) | 0.24 (≈ 0.0795 µg/mL) | 152.2 | 100 | 97 | ≤ 32 | ≤ 32 | 125 | ≤ 32 | 48 | 97 | 95 | 100 | Non-Toxic | 94 | ≤ 32 | 80 | Non-Toxic | 95 | 89 | 96 | Activity (Danio rerio [11]): Non-Toxic; remaining at 9 h [14]: 69%; remaining at 24 h [20]: 43%; selectivity ratio [24]: ≤ 32; Activity (Danio rerio [25]): 127.2 bpm; Activity (Danio rerio [26]): 146.4 bpm; selectivity ratio [27]: ≤ 32 |
| O=C(CSc1nc2ccccc2c(=O)[nH]1)NCC1CCCCC1 | 0.94 (≈ 0.312 µg/mL) | 152.5 | 112 | 103 | ≤ 32 | ≤ 32 | 125 | ≤ 32 | 105 | 115 | 98 | 100 | Non-Toxic | 88 | ≤ 32 | 106 | Non-Toxic | 97 | 79 | 97 | Activity (Danio rerio [11]): Non-Toxic; remaining at 9 h [14]: 112%; remaining at 24 h [20]: 104%; selectivity ratio [24]: ≤ 32; Activity (Danio rerio [25]): 143.2 bpm; Activity (Danio rerio [26]): 152.6 bpm; selectivity ratio [27]: ≤ 32 |
